Results taken from ChEMBL document CHEMBL1144865, “N-aminoimidazole derivatives inhibiting retroviral replication via a yet unidentified mode of action” (J Med Chem, 2003).

Tests used:
[1] = test system: Human immunodeficiency virus 2; assay: Concentration required to inhibit the viral (HIV-2 ROD) cytopathic effect by 50% in MT-4 cells.; format: functional, organism-based, MT4
Method in brief: (§1)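 Virus-infected MT-4 cells cultured with serial compound dilutions; viability measured 5 days after infection by MTT tetrazolium colorimetric read-out. The value is the concentration protecting 50% of cells from viral cytopathic effect. Averages ± SD from at least two independent experiments. HIV-2 and SIV stocks came from infected MT-4 culture supernatants.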

[2] = test system: Simian immunodeficiency virus; assay: Concentration required to inhibit the viral (SIV mac251) cytopathic effect by 50% in MT-4 cells.; format: functional, organism-based, MT4; method in brief: as §1
[3] = test system: Human immunodeficiency virus 1; assay: Concentration required to inhibit the viral (HIV-1 IIIB strain) cytopathic effect by 50% in MT-4 cells.; format: functional, organism-based; details: Human immunodeficiency virus 1, MT4; method in brief: as §1
[4] = test system: Human immunodeficiency virus 1; assay: Concentration required to inhibit the viral (HIV-1 NL4.3 strain) cytopathic effect by 50% in MT-4 cells.; format: functional, organism-based; details: Human immunodeficiency virus 1, MT4; method in brief: as §1
MT4 = assay: Concentration that reduced the MT-4 cell viability by 50%.; format: functional, Homo sapiens
Method in brief: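 Mock-infected MT-4 cells, run in parallel with the antiviral assay, were exposed to compound. Viability on day 5 was read by MTT colorimetry. The value is the concentration lowering viability by 50%. Averages ± SD from at least two independent experiments.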

[5] = test system: Human immunodeficiency virus 1; assay: Concentration required to inhibit the viral (HIV-1 NNRTI resistant strain) cytopathic effect by 50% in MT-4 cells.; format: functional, organism-based; details: Human immunodeficiency virus 1, MT4
Method in brief: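 MT-4 cells infected with HIV-1(III_B)-derived strain S0561945 (K103N + Y181C RT mutations, NNRTI-resistant). Cultured with varying compound concentrations; viability read on day 5 post-infection by MTT tetrazolium colorimetry. Value is the concentration giving 50% protection against virus-induced cytopathic effect. Cytotoxicity measured in parallel on mock-infected cells at day 5. Averages ± SD from at least two independent experiments.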

[6] = Human immunodeficiency virus 2, MT4
[7] = Simian immunodeficiency virus, mac251, MT4

Compound	IC50 [1, 6]	IC50 [2, 7]	IC50 [3]	IC50 [4]	IC50 ([1]; mt4)	IC50 ([2]; mt4)	CC50 (MT4; Homo sapiens, MT4)	IC50 [5]	CC50 (MT4)
Cc1cc(C)cc(NN2C(S)=NC(C)C2c2ccccc2)c1 (stereo not drawn)	> 194 µM	> 194 µM	1.03 µM	0.87 µM			194 µM	> 194 µM	
SC1=NC(c2ccccc2)C(c2ccccc2)N1Nc1cccc(Cl)c1 (stereo not drawn)	> 36.3 µM	> 36.3 µM	> 36.3 µM	> 36.3 µM			36.3 µM	> 36.3 µM	
Cc1ncn(Nc2cccc(Cl)c2)c1-c1cccc(C(N)=O)c1	> 260 µM	> 260 µM	> 260 µM	> 260 µM			260 µM		
Cc1nc(S)n(Nc2cccc3ccccc23)c1-c1ccccc1	5.1 µM	4.68 µM	5.55 µM	6.58 µM			32 µM	11.9 µM	
Cc1cccc(NN2C(S)=NC(C)C2c2cccc(C(=O)O)c2)c1 (stereo not drawn)	> 187 µM	> 187 µM	> 187 µM	> 187 µM			187 µM		
Cc1cccc(NN2C(S)=NC(C)C2C)c1 (stereo not drawn)	> 360 µM	> 360 µM	> 360 µM	> 360 µM			360 µM		
COC(=O)C1C(C)N=C(S)N1Nc1cccc(Cl)c1 (stereo not drawn)	> 190 µM	> 190 µM	> 190 µM	> 190 µM			190 µM		
Cc1nc(S)n(Nc2ccc(F)cc2)c1-c1ccccc1	> 220 µM	> 220 µM	> 220 µM	> 220 µM			220 µM		
Cc1ncn(Nc2cccc(Cl)c2)c1C					> 214 µM	> 214 µM			214 µM
CC1N=C(S)N(Nc2cc(Cl)ccc2Cl)C1c1ccccc1 (stereo not drawn)	> 147 µM	> 147 µM	> 147 µM	> 147 µM			147 µM		
Cc1nc(S)n(Nc2ccc(Cl)cc2)c1-c1ccccc1	> 134 µM	> 134 µM	> 134 µM	> 134 µM			134 µM		
COc1ccc(-c2c(C)nc(S)n2Nc2cccc(Cl)c2)cc1	> 38.7 µM	10.1 µM	> 38.7 µM	> 38.7 µM			38.7 µM	> 38.7 µM	
Cc1cccc(Nn2cnc(C)c2-c2cccc(C(N)=O)c2)c1	> 162 µM	> 162 µM	> 162 µM	> 162 µM			162 µM		
Cc1ncn(Nc2cccc(Cl)c2)c1-c1cccc(C(=O)O)c1	> 161 µM	> 161 µM	> 161 µM	> 161 µM			161 µM		
Cc1cccc(Nn2cnc(C)c2C)c1	> 312 µM	> 312 µM	> 312 µM	> 312 µM			312 µM		
COc1cccc(NN2C(S)=NC(C)C2c2ccccc2)c1 (stereo not drawn)	> 38 µM	> 38 µM	4.78 µM	9.79 µM			38 µM	> 38 µM	
Clc1cccc(Nn2cnc3c2CCCC3)c1					> 67.3 µM	> 67.3 µM			67.3 µM
COC(=O)c1c(C)ncn1Nc1cccc(Cl)c1	> 107 µM	> 107 µM	> 107 µM	> 107 µM			107 µM		
CC1N=C(S)N(Nc2cccc(Br)c2)C1c1ccccc1 (stereo not drawn)	> 44.2 µM	2.72 µM	9.96 µM	4.52 µM			44.2 µM	5.77 µM	
Cc1ncn(Nc2ccccc2)c1C	> 351 µM	> 351 µM	> 351 µM	> 351 µM			351 µM		
CC1N=C(S)N(Nc2ccccc2)C1c1ccccc1 (stereo not drawn)	> 191 µM	> 191 µM	> 191 µM	> 191 µM			191 µM		
CC1N=C(S)N(Nc2ccccc2)C1C (stereo not drawn)	> 181 µM	> 181 µM	> 181 µM	> 181 µM			181 µM		
CC1N=C(S)N(Nc2cccc(Cl)c2)C1C (stereo not drawn)	> 259 µM	> 259 µM	> 259 µM	> 259 µM			259 µM		
SC1=NC2CCCCC2N1Nc1cccc(Cl)c1 (stereo not drawn)	> 126 µM	> 126 µM	> 126 µM	> 126 µM			126 µM		
CC1N=C(S)N(Nc2cccc(Cl)c2)C1C(=O)O (stereo not drawn)	> 266 µM	> 266 µM	> 266 µM	> 266 µM			266 µM		
CC1N=C(S)N(Nc2cccc(Cl)c2)C1c1cccc(C(=O)O)c1 (stereo not drawn)	> 120 µM	> 120 µM	> 120 µM	> 120 µM			120 µM		

More lines, main results first:

IC50 [1, 6]	IC50 [2, 7]	IC50 [3]	IC50 [4]	IC50 ([1]; mt4)	IC50 ([2]; mt4)	Compound	CC50 (MT4; Homo sapiens, MT4)	IC50 [5]	CC50 (MT4)
> 53 µM	> 53 µM	> 53 µM	> 53 µM			CSc1ccc(NN2C(S)=NC(C)C2c2ccccc2)cc1 (stereo not drawn)	53 µM		
> 67.4 µM	> 67.4 µM	> 67.4 µM	> 67.4 µM			COC(=O)c1cccc(C2C(C)N=C(S)N2Nc2cccc(Cl)c2)c1 (stereo not drawn)	67.4 µM		
> 52.2 µM	> 52.2 µM					Cc1ncn(Nc2ccccc2)c1-c1ccccc1	52.2 µM		
> 34.5 µM	> 34.5 µM	> 34.5 µM	> 34.5 µM			CCc1ccc(NN2C(S)=NC(C)C2c2ccccc2)cc1 (stereo not drawn)	34.5 µM		
> 45.6 µM	> 45.6 µM	> 45.6 µM	> 45.6 µM			Cc1cccc(NN2C(S)=NC(C)C2c2cccc(C#N)c2)c1 (stereo not drawn)	45.6 µM		
> 44.7 µM	> 44.7 µM	> 44.7 µM	> 44.7 µM			Cc1cccc(Nn2cnc(C)c2-c2cccc(C#N)c2)c1	44.7 µM		
> 33.1 µM	> 33.1 µM	> 33.1 µM	> 33.1 µM			COC(=O)c1cccc(-c2c(C)ncn2Nc2cccc(Cl)c2)c1	33.1 µM		
> 27.9 µM	> 27.9 µM	> 27.9 µM	> 27.9 µM			CCc1ncn(Nc2cccc(C)c2)c1-c1ccccc1	27.9 µM		
> 34.4 µM	> 34.4 µM	> 34.4 µM	> 34.4 µM			COc1cccc(Nn2cnc(C)c2-c2ccccc2)c1	34.4 µM		
> 33.2 µM	> 33.2 µM	> 33.2 µM	> 33.2 µM			Cc1nc(S)n(Nc2cccc(Cl)c2)c1-c1ccc(Br)cc1	33.2 µM		
> 20.4 µM	> 20.4 µM					Cc1cc(C)cc(Nn2cnc(C)c2-c2ccccc2)c1	20.4 µM		
> 50 µM	> 50 µM	> 50 µM	> 50 µM			Cc1c(-c2ccccc2)nc(S)n1Nc1cccc(Cl)c1	50 µM		
> 42.2 µM	> 42.2 µM	> 42.2 µM	> 42.2 µM			CC1N=C(S)N(Nc2cccc(Cl)c2)C1c1cccc(C(N)=O)c1 (stereo not drawn)	42.2 µM		
> 39.7 µM	> 39.7 µM	> 39.7 µM	> 39.7 µM			Cc1nc(SCc2ccccc2)n(Nc2cccc(Cl)c2)c1-c1ccccc1	39.7 µM		
> 48.8 µM	> 48.8 µM	> 48.8 µM	> 48.8 µM			COC(=O)C1N=C(S)N(Nc2cccc(Cl)c2)C1C (stereo not drawn)	48.8 µM		
> 42.1 µM	> 42.1 µM	> 42.1 µM	> 42.1 µM			CSc1nc(C)c(-c2ccccc2)n1Nc1cccc(Cl)c1	42.1 µM		
